Data reported in ChEMBL document CHEMBL3352563, “Design, synthesis and molecular docking of substituted 3-hydrazinyl-3-oxo-propanamides as anti-tubercular agents” (Bioorg Med Chem Lett, 2014).
Converted amounts (≈) assume the structure as drawn.

Columns and labels:
[1] = molecular target: T1, Serine/threonine-protein kinase PknB (Mycobacterium tuberculosis, UniProt P9WI81); assay: Inhibition of Mycobacterium tuberculosis PknB
T1 sequence (P9WI81 whole entry): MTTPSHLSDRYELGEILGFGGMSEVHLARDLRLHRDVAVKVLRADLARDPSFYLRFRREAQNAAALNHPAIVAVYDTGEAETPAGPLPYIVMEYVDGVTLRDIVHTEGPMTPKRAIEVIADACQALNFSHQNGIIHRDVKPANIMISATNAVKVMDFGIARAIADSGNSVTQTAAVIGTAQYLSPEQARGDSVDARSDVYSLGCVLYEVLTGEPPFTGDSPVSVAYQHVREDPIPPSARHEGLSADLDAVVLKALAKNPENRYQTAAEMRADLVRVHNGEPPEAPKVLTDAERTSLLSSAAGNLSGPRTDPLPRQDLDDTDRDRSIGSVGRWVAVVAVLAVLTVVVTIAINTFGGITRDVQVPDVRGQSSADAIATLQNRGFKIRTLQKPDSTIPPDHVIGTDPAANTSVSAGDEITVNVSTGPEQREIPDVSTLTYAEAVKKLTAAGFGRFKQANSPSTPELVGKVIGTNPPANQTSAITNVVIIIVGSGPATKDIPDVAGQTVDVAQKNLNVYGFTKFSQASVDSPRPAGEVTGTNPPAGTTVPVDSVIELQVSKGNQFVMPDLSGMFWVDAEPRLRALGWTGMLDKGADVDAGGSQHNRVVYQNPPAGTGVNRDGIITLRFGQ

[2] = test system: Mycobacterium tuberculosis; assay: Anti-tubercular activity against Mycobacterium tuberculosis H37Rv by resazurin microtitre assay; type: functional
In short: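 Value is the minimum inhibitory concentration (MIC) found by the resazurin microtitre (REMA) method.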

SMILES | Ki [1] [µM] | MIC [2] [µg/mL]
NNC(=O)CC(=O)Nc1ccc(C(=O)O)cc1 | 3.86 | 12.5 (≈ 52.7 µM)
NNC(=O)CC(=O)Nc1ccc(F)c(Cl)c1 | 3.53 | 50 (≈ 204 µM)
NNC(=O)CC(=O)Nc1ccccc1[N+](=O)[O-] | 22.9 | > 100
NNC(=O)CC(=O)Nc1cccc([N+](=O)[O-])c1 | 12.5 | > 100
NNC(=O)CC(=O)Nc1ccc([N+](=O)[O-])cc1 | 10.8 | > 100
NNC(=O)CC(=O)Nc1ccc([N+](=O)[O-])cc1[N+](=O)[O-] | 6.38 | > 100
NNC(=O)CC(=O)Nc1cc(Cl)cc(Cl)c1 | 7.68 | > 100
NNC(=O)CC(=O)Nc1ccc(Cl)c(Cl)c1 | 9.21 | > 100
COc1ccc(OC)c(NC(=O)CC(=O)NN)c1 | 7.01 | > 100
COc1ccc(NC(=O)CC(=O)NN)c(OC)c1 | 5.25 | > 100
CCN(CC)c1ccc(NC(=O)CC(=O)NN)cc1 | 13.1 | 100 (≈ 378 µM)
CCCCc1ccc(NC(=O)CC(=O)NN)cc1 | 26.5 | 12.5 (≈ 50.1 µM)
CCCc1ccc(NC(=O)CC(=O)NN)cc1 | 9.04 | 12.5 (≈ 53.1 µM)
NNC(=O)CC(=O)Nc1ccc(S(=O)(=O)O)cc1 | 7.59 | 50 (≈ 183 µM)
NNC(=O)CC(=O)Nc1ccccc1C(=O)O | 7.32 | 50 (≈ 211 µM)
NNC(=O)CC(=O)NCc1ccco1 | 18.5 | > 100
NNC(=O)c1ccncc1 [ISONIAZID] |  | 0.02 (≈ 0.146 µM)
CO[C@H]1/C=C/O[C@@]2(C)Oc3c(C)c(O)c4c(O)c(c(/C=N/N5CCN(C)CC5)c(O)c4c3C2=O)NC(=O)/C(C)=C\C=C\[C@H](C)[C@H](O)[C@@H](C)[C@@H](O)[C@@H](C)[C@H](OC(C)=O)[C@@H]1C [RIFAMPIN] |  | 0.01 (≈ 0.0122 µM)
